Reference: ChEMBL document CHEMBL1125746, “Novel heteroarotinoids: synthesis and biological activity” (1991)

What was measured:
[1] = molecular target: T1, Ornithine decarboxylase (Mus musculus) (UniProt P00860); assay: Compound was evaluated for the ability to inhibit the phorbol ester induced increase of mouse epidermal ornithine decarboxylase (ODC) activity by 50% when administered topically using ODC assay.; assay type: functional
T1 sequence (whole entry): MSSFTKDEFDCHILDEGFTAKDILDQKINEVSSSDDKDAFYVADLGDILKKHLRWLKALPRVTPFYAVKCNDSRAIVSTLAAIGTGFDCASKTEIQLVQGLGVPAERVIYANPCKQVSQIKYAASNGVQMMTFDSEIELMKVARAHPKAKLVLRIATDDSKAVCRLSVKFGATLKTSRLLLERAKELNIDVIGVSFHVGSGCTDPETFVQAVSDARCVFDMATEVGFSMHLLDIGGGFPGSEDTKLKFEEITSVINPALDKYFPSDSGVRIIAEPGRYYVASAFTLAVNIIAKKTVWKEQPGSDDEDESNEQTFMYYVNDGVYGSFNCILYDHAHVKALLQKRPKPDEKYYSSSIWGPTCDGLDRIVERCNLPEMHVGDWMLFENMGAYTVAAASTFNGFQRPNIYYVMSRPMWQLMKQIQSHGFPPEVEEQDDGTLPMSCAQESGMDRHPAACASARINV
In short: (§1)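 Retinoids applied topically to mouse skin at 0.1, 1.0, 5.0, 10 and 50 nmol, 1 h before 10 nmol TPA. Epidermal ODC activity measured 4.5 h after TPA as nmol CO2/30 min per mg protein. ID50 (dose giving 50% inhibition of TPA-induced ODC) read from dose-response curves; three experiments, results normalized.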

[2] = system: HL-60; assay: Compound was evaluated for the retinoid-induced differentiation of the human myeloid leukemia cell line HL-60 using trans-retinoic acid as the standard.; assay type: functional; conditions: read-out: ED50 (the source's name)
[3] = molecular target: Ornithine decarboxylase (Mus musculus) (UniProt P00860); assay: Compound was evaluated for the ability to inhibit the phorbol ester induced increase of mouse epidermal ornithine decarboxylase (ODC) activity by 50% when administered topically using ODC assay.
[4] = molecular target: T1, Ornithine decarboxylase (Mus musculus); assay: Compound was evaluated for the percentage inhibition of test retinoid as compared to the control by ODCassay; assay type: functional; conditions: concentration not given here
In short: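 Single topical retinoid dose of 34 nmol given 1 h before 10 nmol TPA on mouse skin. Epidermal ODC assayed 4.5 h after TPA as nmol CO2/30 min per mg protein. Three groups of two mice each. % inhibition = [(ODC with TPA) − (ODC with TPA + retinoid)]/(ODC with TPA) × 100.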

[5] = molecular target: T1, Ornithine decarboxylase (Mus musculus); assay: Compound was evaluated for the ability to inhibit the phorbol ester induced increase of mouse epidermal ornithine decarboxylase; assay type: functional; in short: as §1

Row | Compound | ID50 [1] | EC50 [2] | further results
1 | CC(/C=C/C=C(\C)c1ccc2c(c1)C(C)(C)CC(C)(C)S2)=C\C(=O)O | 0.0037 µM | > 1 µM | 
2 | CC1(C)CCOc2ccc(/C(=C/c3ccc(C(=O)O)cc3)C(F)(F)F)cc21 | > 0.05 µM | > 1 µM | 
3 | C/C(=C\C=C\[C@H]1C[C@@H]1C(=O)O)c1ccc2c(c1)C(C)(C)CCS2 | 0.035 µM | > 1 µM | 
4 | CC1(C)CC(C)(C)c2cc(/C(=C/c3ccc(C(=O)O)cc3)C(F)(F)F)ccc2S1 | > 0.05 µM |  | 
5 | C/C(=C\c1ccc(C(=O)O)cc1)c1ccc2c(c1)C(C)(C)CC(C)(C)S2 | 0.00031 µM | > 1 µM | 
6 | CC1=C(/C=C/C(C)=C/C=C/C(C)=C\C(=O)O)C(C)(C)CCC1 [ISOTRETINOIN] |  | 0.1 µM | 
7 | CC1(C)CCSc2ccc(/C(=C/c3ccc(C(=O)O)cc3)C(F)(F)F)cc21 | 0.035 µM | > 1 µM | 
8 | COC(=O)c1ccc(/C=C(/c2ccc3c(c2)C(C)(C)CCS3)C(F)(F)F)cc1 | > 0.05 µM |  | 
9 | COC(=O)c1ccc(/C=C(/c2ccc3c(c2)C(C)(C)CCO3)C(F)(F)F)cc1 | > 0.05 µM |  | 
10 | COC(=O)c1ccc(/C=C(\C)c2ccc3c(c2)C(C)(C)CC(C)(C)S3)cc1 |  |  | ID50 [3]: 0.0003 µM
11 | CC(/C=C/C=C(\C)c1ccc2c(c1)C(C)(C)CCS2)=C\C(=O)O | 0.0033 µM | 0.5 µM | 
12 | C/C(=C\c1ccc(C(=O)O)cc1)c1ccc2c(c1)C(C)(C)CS2.CCCCCCCCCCCCCC(=O)OCC1(C)[C@H]2[C@@H]3C=C(CO)C[C@]4(O)C(=O)C(C)=C[C@H]4[C@@]3(O)[C@H](C)[C@@H](O)[C@]21OC(C)=O (some centres undefined) |  |  | inhibition [4]: 91%; ID50 [5]: 0.022 µM
13 | CCCCCCCCCCCCCC(=O)OCC1(C)[C@H]2[C@@H]3C=C(CO)C[C@]4(O)C(=O)C(C)=C[C@H]4[C@@]3(O)[C@H](C)[C@@H](O)[C@]21OC(C)=O.COC(=O)c1ccc(/C=C(\C)c2ccc3c(c2)C(C)(C)CS3)cc1 (some centres undefined) |  |  | inhibition [4]: 94%; ID50 [5]: 0.0012 µM
14 | COC(=O)c1ccc(/C=C(/c2ccc3c(c2)C(C)(C)CC(C)(C)S3)C(F)(F)F)cc1 | > 0.05 µM |  | 
15 | CC1=C(/C=C/C(C)=C/C=C/C(C)=C/C(=O)O)C(C)(C)CCC1 [TRETINOIN] | 0.00012 µM | 0.05 µM | 
